# KCNK9 inh = inhibitors of human KCNK9 two-pore domain potassium channel; B-score at 10 µM; Q9NPC2; HEK293 KCNK9, FluxOR thallium flux fluorescence; hits give low values; hit rate 1.2% among 310,000; AID 488922;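 active = ratio B-score over 3 SD below the library mean, with starting fluorescence within 5 SD of its mean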;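 also: negative B-score means less thallium flux so channel inhibition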
# KCNQ1 block = inhibitors of human KCNQ1 potassium channel; P51787; CHO-K1 KCNQ1, FluxOR thallium flux fluorescence; hits give high values; B-score at 10 µM; hit rate 1.3% among 310,000; AID 2642;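 active = compounds whose thallium flux B-score, printed positive for inhibition, exceeds three library SD while starting fluorescence stays within three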;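 also: channel opened by potassium depolarization with thallium stimulus after 20 min compound exposure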
# KCNK3 block = human KCNK3 channel inhibition, primary screen. O14649. CHO-KCNK3 thallium flux, FluxOR fluorescence; hits give low values. B-score at 10 µM. hit rate 0.84% among 340,000. AID 602410;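 active = B-score under library mean minus 4 SD, starting fluorescence ratio at most library mean plus 5 SD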;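 also: more negative B-score means stronger inhibition of thallium flux through KCNK3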
# KCNQ1 act = potentiators or activators of human KCNQ1 potassium channel; hit rate 0.35% among 310,000; CHO-K1 KCNQ1, thallium flux FluxOR fluorescence; hits give high values; B-score at 10 µM; AID 2648;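 active = fluorescence ratio B-score, a plate-corrected score, at least three library SD, with initial intensity B-score within 5 SD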
#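 Test system: CHO-K1 cells stably expressing KCNQ1 / Medium: assay buffer / Also added: depolarizing K+/Tl+ stimulus, K2SO4 and Tl2SO4 each 12.5 mM in 5x stock / Incubation: 90 min dye loading and 20 min compound exposure, both at room temperature / Signal: thallium influx via FluxOR fluorescence, kinetic imaging / Evaluation: B score of baseline-normalized fluorescence ratio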
# hERG rescue = hERG (human) protection from proarrhythmic block; hit rate 0.51% among 310,000; activation (rescue from dofetilide block), less the hit threshold, % at 10 µM; Q12809; CHO-hERG, FluxOR thallium flux, dofetilide IC70 present; AID 1511;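 active = activation above the mean of controls blocked by dofetilide plus 5 SD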;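 also: thallium influx through hERG after potassium depolarization seen as dye fluorescence rise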
# Target sequence (Q12809 whole entry, looked up): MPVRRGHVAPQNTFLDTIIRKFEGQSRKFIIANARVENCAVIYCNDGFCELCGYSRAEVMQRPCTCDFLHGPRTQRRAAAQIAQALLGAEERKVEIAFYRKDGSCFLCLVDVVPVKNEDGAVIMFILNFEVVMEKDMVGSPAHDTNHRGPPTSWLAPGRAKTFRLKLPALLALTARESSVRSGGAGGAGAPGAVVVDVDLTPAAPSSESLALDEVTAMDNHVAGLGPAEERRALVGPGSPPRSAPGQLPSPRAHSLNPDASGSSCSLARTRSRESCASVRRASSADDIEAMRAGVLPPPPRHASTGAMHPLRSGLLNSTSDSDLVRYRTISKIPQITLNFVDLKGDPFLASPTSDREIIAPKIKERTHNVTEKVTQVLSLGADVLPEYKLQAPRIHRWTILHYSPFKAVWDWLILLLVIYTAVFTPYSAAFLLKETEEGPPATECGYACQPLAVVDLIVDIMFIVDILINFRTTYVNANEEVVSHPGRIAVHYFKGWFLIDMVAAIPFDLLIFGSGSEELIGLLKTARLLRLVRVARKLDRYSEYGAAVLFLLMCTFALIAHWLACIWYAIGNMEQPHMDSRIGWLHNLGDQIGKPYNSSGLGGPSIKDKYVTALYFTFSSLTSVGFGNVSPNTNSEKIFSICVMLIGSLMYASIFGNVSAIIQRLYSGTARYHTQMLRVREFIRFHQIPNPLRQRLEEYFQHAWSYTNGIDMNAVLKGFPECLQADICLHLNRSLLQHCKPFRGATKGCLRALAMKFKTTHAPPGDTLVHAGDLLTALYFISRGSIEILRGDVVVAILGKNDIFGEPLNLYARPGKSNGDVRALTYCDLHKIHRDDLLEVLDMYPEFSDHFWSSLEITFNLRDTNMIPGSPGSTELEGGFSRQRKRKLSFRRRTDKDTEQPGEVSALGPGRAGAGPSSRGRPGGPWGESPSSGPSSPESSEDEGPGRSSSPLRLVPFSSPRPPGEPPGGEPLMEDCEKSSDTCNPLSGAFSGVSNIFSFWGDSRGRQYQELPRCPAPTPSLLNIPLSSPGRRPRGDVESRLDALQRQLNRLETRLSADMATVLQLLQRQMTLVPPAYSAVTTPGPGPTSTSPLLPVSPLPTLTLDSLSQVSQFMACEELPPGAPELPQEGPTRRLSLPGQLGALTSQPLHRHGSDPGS
# Kir21 inh = inhibitors of mouse Kir2.1 inward-rectifier potassium channel; P35561; B-score at 10 µM; hit rate 0.85% among 310,000; AID 1672; HEK293-Kir2.1, FluxOR thallium flux fluorescence; hits give low values;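 active = fluorescence ratio B-score at or below minus 3 SD of library scores, with starting-brightness B-score within 2 SD, cut at about -4.2 in these data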;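 also: channel flux triggered by added potassium and thallium sulfate stimulus; B-score of peak minus minimum fluorescence over baseline after thallium stimulus; more negative B-score means stronger Kir2.1 block with less thallium influx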
# KCNK9 block conf = human KCNK9 inhibitor confirmation. shares compounds with KCNK9 inh. HEK293 KCNK9 cells, FluxOR thallium flux fluorescence. inhibition, % at 10 µM. hit rate 43% among 4,900. AID 492992;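 active = thallium signal inhibited by more than 5 SD of the compound-free buffer control wells, on both duplicate plates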;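 also: 0% = assay buffer control wells without compound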
# Kir2-1 spec = mouse Kir2.1 off-target activity of KCNK9 modulators; shares compounds with KCNK9 inh; Kir2.1 cells, FluxOR thallium flux fluorescence; inhibition, % at 10 µM; hit rate 4% among 4,900; AID 492993;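 active = thallium signal drop more than 5 SD beyond the mean of the no-compound control wells, seen in both duplicate plates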;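 also: signal is fluorescence rise after thallium addition divided by baseline fluorescence; plate controls were assay buffer only for no effect and full block by chlorpromazine control for full effect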
# KCNK9 uninduced = second counter-screen for KCNK9 modulators: effect in non-induced cells; shares compounds with KCNK9 inh; non-induced KCNK9-HEK293, FluxOR thallium flux; inhibition, % at 10 µM; hit rate 40% among 4,900;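 active = thallium signal drop beyond 5 SD of the untreated control mean, on both duplicate plates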;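 also: plate controls were buffer only IC0 wells for no effect and SID17386958 at its maximal inhibitory level for full effect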
# An asterisk follows results filed as active; i = inactive; · = no result given. Hits are enriched below; roughly 3.8% of the tested compounds scored in any of these assays.
SMILES,KCNK9 inh,KCNQ1 block,KCNK3 block,KCNQ1 act,hERG rescue,Kir21 inh,KCNK9 block conf,Kir2-1 spec,KCNK9 uninduced
CCCn1cc(S(=O)(=O)c2ccc(C)cc2)c(=O)c2cc(OC)c(OC)cc21,i,i,i,i,-10.6,-0.37,·,·,·
CCC(C)(C)n1nnnc1C(c1cccnc1)N1CCN(c2cccc(C(F)(F)F)c2)CC1 (stereo not drawn),-10.5*,i,i,i,-9.2,-0.78,32.5%*,i,i
O=C(NNc1ccccc1C(F)(F)F)c1sccc1Br,-8.68*,i,i,i,-6.8,-0.96,44.0%*,i,i
Nn1c(SCC(=O)Nc2ccc(Oc3ccccc3)cc2)nnc1C1CC1,i,i,i,i,-7.6,1.05,i,i,i
Cc1cccc(NC(=S)NC(=O)c2ccc(-c3ccccc3)cc2)n1,-11.4*,i,i,i,-9.8,-0.18,i,i,i
CCOC(=O)c1[nH]c(CN2CCN(c3ccc(OC)cc3)CC2)c(C(=O)OCC)c1C,i,i,i,i,-8.5,-0.18,i,i,i
COc1ccccc1N1CCN(C(=O)c2oc3cc(C)cc(C)c3c2C)CC1,i,i,i,i,-12.8,1.67,i,i,i
COc1ccc(CNC(=O)C[C@H]2C(=O)N(c3ccccc3)C[C@@H]2Cc2ccccc2)cc1,-9.91*,i,i,i,-5.0,-1.07,59.5%*,i,i
COc1cccc2c1-c1c(C(=O)O)cccc1C2=O,i,i,i,i,-8.9,-1.38,i,i,i
CC(C#N)N1CCN(S(=O)(=O)c2ccc3c(c2)CCC3)CC1 (stereo not drawn),·,·,i,·,·,·,·,·,·
CCOC(=O)C(CSCC(=O)c1ccc(Br)cc1)NC(=O)OC(C)(C)C (stereo not drawn),i,i,·,i,-6.5,-0.36,·,·,·
Cc1cccc(/C=C/C(=O)c2cc(Br)ccc(=O)c2O)c1,i,i,i,25*,-1.7,0.95,i,i,i
O=C(NCCC1=CCCCC1)c1ccc(Cl)c(S(=O)(=O)N2CCCCC2)c1,i,i,i,i,-4.8,0.2,i,i,i
O=c1c2ccccc2nc(N2CCN(c3ccccc3)CC2)n1Cc1ccccc1,-13.3*,i,i,i,-8.7,-1.16,61.5%*,i,39.5%*
CCOc1ccc(Br)cc1C1=NN(C(C)=O)C(c2ccc([N+](=O)[O-])s2)O1 (stereo not drawn),-10.3*,i,-10.2*,i,-7.1,0,63.0%*,i,39.5%*
COc1ccc2oc(=O)c(-c3csc(Nc4cccc(O)c4)n3)cc2c1,-15*,11*,i,i,-16.8,1.42,65.5%*,i,28.5%*
Cc1cc2c(cc1C)N(C(=O)CSC1=NCCS1)C(C)(C)c1ssc(=S)c1-2,-8.58*,i,i,i,-10.2,1.58,50.0%*,i,31.0%*
O=C(O)c1ccc(N2CCc3ccccc32)c([N+](=O)[O-])c1,i,i,i,i,-3.9,1.86,·,·,·
Cc1ccc(C(=O)N2C(=S)C(c3ccc(F)cc3)=NC23CCN(C)CC3)cc1,i,i,i,i,-16.7,0.03,i,i,i
O=C(CCc1ccccc1)C(=O)N1CCCC(C(=O)c2cccc(Cl)c2)C1 (stereo not drawn),i,i,i,i,-5.6,-0.48,i,31.5%*,37.0%*
Cc1cccc(C(=O)Nc2ccc(NC(=O)c3ccccc3)cc2)c1,-11.4*,i,i,i,-2.3,0.11,54.0%*,i,i
Clc1ccccc1-c1ccc(CN2CCN(c3ccccc3)CC2)o1,i,i,i,i,-4.7,-1.41,i,i,i

# Screening data from PubChem.
